Data reported in ChEMBL document CHEMBL1140307, “Design and synthesis of alpha-aryloxyphenylacetic acid derivatives: a novel class of PPARalpha/gamma dual agonists with potent antihyperglycemic and lipid modulating activity” (J Med Chem, 2005).
Several values for one entry are separate records, joined by “and”; a condition that tells them apart may be missing. Equal values may be shown once.

What was measured:
Rattus norvegicus [1] = assay: Effect (150 mg/kg) on PPAR gamma- mediated effects measured as change in hematocrit weight in rats; format: functional
Outline: (§1)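 Male Sprague-Dawley rats (about 200 g, n = 6) were fed rodent chow and gavaged once daily for 2 weeks with compound in 0.5% methylcellulose. Body weight was recorded on days 1, 4, 6, 8, 11 and 14. Rats were euthanized with CO2 24 h after the last dose, and BAT, heart and liver were weighed. Blood was taken by heart puncture for hematocrit. Results are mean ± SD versus vehicle.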

[2] = Area under concentration time curve of compound when administered perorally at a dose of 2 mg/kg to dogs; format: ADME, organism-based, Canis lupus familiaris; design: dose 2 mg/kg, route oral; conditions: dog, in vivo, po
Outline: (§2)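 Male Sprague-Dawley rats (n = 3) and male adult Beagle dogs (n = 4) were fasted overnight. They received either a 2 mg/kg oral gavage dose or a 0.5 mg/kg IV bolus. Blood was drawn into heparin tubes from a femoral arterial cannula (rat) or the jugular vein (dog) at set time points. Plasma was acidified with 0.5 M formate pH 3.0, stored at -70 °C and quantified by LC-MS/MS.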

[3] = Area under concentration time curve of compound when administered perorally at a dose of 2 mg/kg to rats; format: ADME, organism-based; design: dose 2 mg/kg, route oral; conditions: rat, in vivo, po; outline: as §2
[4] = target: T1, Peroxisome proliferator-activated receptor gamma (Homo sapiens, UniProt P37231); assay: Agonist response against human PPAR gamma in transactivation assay; format: functional
T1 sequence (P37231 whole entry): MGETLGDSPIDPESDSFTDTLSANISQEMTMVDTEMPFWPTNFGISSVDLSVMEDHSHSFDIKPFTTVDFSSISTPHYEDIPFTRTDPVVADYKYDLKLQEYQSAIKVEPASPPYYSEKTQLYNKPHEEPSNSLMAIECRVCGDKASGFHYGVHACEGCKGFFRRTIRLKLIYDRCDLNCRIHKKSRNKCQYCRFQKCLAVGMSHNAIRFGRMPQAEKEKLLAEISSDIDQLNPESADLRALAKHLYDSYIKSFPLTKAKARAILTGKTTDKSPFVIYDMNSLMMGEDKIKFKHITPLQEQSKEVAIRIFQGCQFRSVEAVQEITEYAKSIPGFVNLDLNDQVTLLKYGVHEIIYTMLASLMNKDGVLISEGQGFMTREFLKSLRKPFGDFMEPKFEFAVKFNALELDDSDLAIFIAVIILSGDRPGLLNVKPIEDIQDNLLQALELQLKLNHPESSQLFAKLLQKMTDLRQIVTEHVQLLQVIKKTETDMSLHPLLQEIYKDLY

Cricetinae gen. sp. [5] = assay: Percentage change in the serum cholesterol upon administration of compound (10 mpk) in hamster; format: functional
Outline: (§3)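 Male Golden Syrian hamsters were fed normal rodent chow and dosed orally once daily with compound. Serum total cholesterol and triglyceride were measured and expressed as percent change versus vehicle controls.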

Rattus norvegicus [6] = assay: Effect (150 mg/kg) on PPAR gamma- mediated effects measured as change in liver weight in rats; format: functional; outline: as §1
Rattus norvegicus [7] = assay: Effect (150 mg/kg) on PPAR gamma- mediated effects measured as change in brown adipose tissue weight in rats; format: functional; outline: as §1
Rattus norvegicus [8] = assay: Effect (150 mg/kg) on PPAR gamma- mediated effects measured as change in heart weight in rats; format: functional; outline: as §1
Rattus norvegicus [9] = assay: Effect (150 mg/kg) on PPAR gamma- mediated effects measured as change in body weight in rats; format: functional; outline: as §1
[10] = Oral bioavailability in dog; format: ADME, organism-based, Canis lupus familiaris; conditions: in vivo; outline: as §2
Cricetinae gen. sp. [11] = assay: Percentage change in the serum triglyceride upon administration of compound (10 mpk) in hamster; format: functional; outline: as §3
[12] = target: T2, Peroxisome proliferator-activated receptor alpha (Homo sapiens, UniProt Q07869); assay: Agonist response against human PPAR alpha in transactivation assay
T2 sequence (Q07869 whole entry): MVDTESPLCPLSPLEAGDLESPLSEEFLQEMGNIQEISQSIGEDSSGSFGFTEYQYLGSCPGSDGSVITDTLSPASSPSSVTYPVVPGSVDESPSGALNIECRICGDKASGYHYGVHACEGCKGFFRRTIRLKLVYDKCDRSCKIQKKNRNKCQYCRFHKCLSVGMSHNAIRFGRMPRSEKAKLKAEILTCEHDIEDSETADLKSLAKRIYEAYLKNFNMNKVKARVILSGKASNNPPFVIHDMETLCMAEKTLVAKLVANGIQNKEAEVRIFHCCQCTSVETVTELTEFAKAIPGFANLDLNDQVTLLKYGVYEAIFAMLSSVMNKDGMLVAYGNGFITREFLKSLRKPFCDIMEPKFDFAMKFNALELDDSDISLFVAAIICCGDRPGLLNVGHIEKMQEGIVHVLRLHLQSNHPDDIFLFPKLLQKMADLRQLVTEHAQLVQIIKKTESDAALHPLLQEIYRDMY

[13] = Oral bioavailability in rat; format: ADME, organism-based; conditions: in vivo; outline: as §2
[14] = target: T1, Peroxisome proliferator-activated receptor gamma; assay: In vitro binding affinity for human PPAR gamma
[15] = target: T2, Peroxisome proliferator-activated receptor alpha; assay: In vitro binding affinity for human PPAR alpha
Cricetinae gen. sp. [16] = assay: Effect (10 mpk) on serum cholesterol in hamster; format: functional
Outline: (§4)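 Male Golden Syrian hamsters on normal rodent chow, dosed orally with test compound (9 days per table legend). Serum total cholesterol and triglyceride were measured in mg/dL. Values are group means, expressed as % change versus the vehicle-treated control group.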

[17] = Half life when administered intravenously at a dose of 0.5 mg/kg to dogs; format: ADME, organism-based, Canis lupus familiaris; design: dose 0.5 mg/kg, route intravenous; conditions: dog, in vivo, iv; outline: as §2
[18] = Half life when administered intravenously at a dose of 0.5 mg/kg to rats; format: ADME, organism-based; design: dose 0.5 mg/kg, route intravenous; conditions: rat, in vivo, iv; outline: as §2
Mesocricetus auratus [19] = species: Mesocricetus auratus; assay: Effect (10 mpk) on serum triglyceride in hamster
Canis familiaris [20] = assay: Percentage change in the serum cholesterol upon administration of compound (10 mpk) in dogs
[21] = target: T3, Peroxisome proliferator-activated receptor gamma (Homo sapiens) (UniProt P37231); assay: Maximal activation of human Peroxisome proliferator activated receptor gamma
T3 sequence (whole entry): T1 sequence (P37231 whole entry)
Outline: (§5)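 Cell-based transactivation assay using GAL4-PPAR chimeric receptors with a reporter gene carrying a GAL4 response element. The top concentration tested was 3 µM. Values are the mean of three determinations.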

[22] = target: T4, Peroxisome proliferator-activated receptor alpha (Homo sapiens) (UniProt Q07869); assay: Maximal activation of human Peroxisome proliferator activated receptor alpha; outline: as §5
T4 sequence (whole entry): T2 sequence (Q07869 whole entry)

Cricetinae gen. sp. [23] = assay: Percentage change in the serum triglyceride upon administration of compound (100 mpk) in hamster; format: functional; outline: as §3
Canis familiaris [24] = assay: Percentage change in the serum cholesterol upon administration of compound (20 mpk) in dogs; format: functional, Canis lupus familiaris
Outline: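 Male Beagle dogs were housed individually on a cholesterol-free chow diet, five per group. Baseline serum cholesterol was taken from weekly jugular bleeds before the study. Compound suspended in 0.5% methylcellulose was gavaged daily for 2 weeks. Serum cholesterol was measured during and after dosing and reported as mean percent change (n = 5).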

Cricetinae gen. sp. [25] = assay: Percentage change in the serum cholesterol upon administration of compound (100 mpk) in hamster; format: functional; outline: as §3
Mesocricetus auratus [26] = species: Mesocricetus auratus; assay: Effect (100 mpk) on serum triglyceride in Golden Syrian hamster
Cricetinae gen. sp. [27] = assay: Effect (100 mpk) on serum cholesterol in hamster; format: functional; outline: as §4
Canis familiaris [28] = assay: Percentage change in the serum cholesterol upon administration of compound (100 mpk) in dogs
Cricetinae gen. sp. [29] = assay: Percentage change in the serum cholesterol upon administration of compound (3 mpk) in hamster; format: functional; outline: as §3
Mesocricetus auratus [30] = species: Mesocricetus auratus; assay: Effect (3 mpk) on serum triglyceride in hamster
Cricetinae gen. sp. [31] = assay: Effect (3 mpk) on serum cholesterol in hamster; format: functional; outline: as §4
Cricetinae gen. sp. [32] = assay: Percentage change in the serum triglyceride upon administration of compound (3 mpk) in hamster; format: functional; outline: as §3

Row | Compound | Hematocrit (Rattus norvegicus [1]) | AUC [2] | AUC [3] | EC50 [4] | Change (Cricetinae gen. sp. [5]) | Liver weight (Rattus norvegicus [6]) | BAT (Rattus norvegicus [7]) | Heart weight (Rattus norvegicus [8]) | Body weight (Rattus norvegicus [9]) | bioavailability [10] | EC50 [12] | bioavailability [13] | IC50 [14] | IC50 [15] | also measured
1 | CCCc1cc2c(oc(=O)n2CC)c(CCC)c1O[C@H](C(=O)O)c1ccc(C(C)C)cc1 | 45.6% | 9.1 µM·h | 127 µM·h | 120 nM | -25% | 22.4 g | 0.24 g | 1.1 g | 283 g | 35% | 290 nM | 72% | 99 nM | 74 nM | Change (Cricetinae gen. sp. [11]): -6%
2 | CCCc1cc(C(=O)CC)cc(CCC)c1O[C@H](C(=O)O)c1ccc(CC)cc1 |  |  |  | 480 nM |  |  |  |  |  |  | 76 nM |  | 210 nM | 64 nM | 
3 | CCCc1cc2c(=O)n(C)oc2c(CCC)c1O[C@H](C(=O)O)c1ccc(C(C)C)cc1 | 45.7% | 26.9 µM·h | 67.5 µM·h | 390 nM | -17% | 20.3 g | 0.24 g | 1.14 g | 278 g | 73% | 670 nM | 73% |  | 74 nM | Cholesterol level (Cricetinae gen. sp. [16]): 106 mg/dL; half-life [17]: 1.6 h; Change (Cricetinae gen. sp. [11]): -9%; half-life [18]: 7.2 h; Triglyceride level (Mesocricetus auratus [19]): 303 mg/dL; Change (Canis familiaris [20]): -17.3%
4 | CCCc1cc(C(=O)CC)cc(Cl)c1O[C@H](C(=O)O)c1ccc(C(C)C)cc1 |  |  |  | 360 nM |  |  |  |  |  |  | 260 nM |  | 220 nM | 260 nM | 
5 | CCCc1cc(C(=O)CC)cc(CCC)c1O[C@H](C(=O)O)c1ccc(CC(C)C)cc1 |  |  |  | 180 nM |  |  |  |  |  |  | 39 nM |  | 220 nM | 58 nM | Maximal activation [21]: 66%; Maximal activation [22]: 807%
6 | CC(C)OC(=O)C(C)(C)Oc1ccc(C(=O)c2ccc(Cl)cc2)cc1 [FENOFIBRATE] |  |  |  |  |  |  |  |  |  |  |  |  |  |  | Change (Cricetinae gen. sp. [23]): -26%; Change (Canis familiaris [24]): -4.7%; Change (Cricetinae gen. sp. [25]): -29%; Triglyceride level (Mesocricetus auratus [26]): 244 mg/dL; Cholesterol level (Cricetinae gen. sp. [27]): 91 mg/dL; Change (Canis familiaris [28]): -23.5%
7 | CCCc1cc2c(=O)n(C(C)C)oc2c(CCC)c1O[C@H](C(=O)O)c1ccc(C(C)C)cc1 |  |  |  | 430 nM |  |  |  |  |  |  | 270 nM |  | 160 nM | 230 nM | 
8 | CCCc1cc2c(=O)n(C)oc2c(CCC)c1O[C@H](C(=O)O)c1ccccc1 |  |  |  | 390 nM |  |  |  |  |  |  | 670 nM |  | 3800 nM | 850 nM | 
9 | CCCc1cc(C(=O)CC)cc(CCC)c1O[C@H](C(=O)O)c1ccc(C(C)C)cc1 |  | 70.5 µM·h | 154 µM·h | 150 nM | -33% and -29% and -17.5% |  |  |  |  | 85% | 56 nM | 65% | 75 nM | 23 nM | Cholesterol level (Cricetinae gen. sp. [16]): 86 mg/dL; Triglyceride level (Cricetinae gen. sp. [16]): 236 mg/dL; Change (Cricetinae gen. sp. [29]): -32%; Triglyceride level (Mesocricetus auratus [30]): 259 mg/dL; Cholesterol level (Cricetinae gen. sp. [31]): 88 mg/dL; Change (Cricetinae gen. sp. [32]): -22%; half-life [17]: 2.5 h; half-life [18]: 6.1 h
10 | CN(CCOc1ccc(CC2SC(=O)NC2=O)cc1)c1ccccn1 (centres undefined) [ROSIGLITAZONE] | 41.3% |  |  |  |  | 16.6 g | 1.03 g | 1.46 g | 322 g |  |  |  |  |  | 
